Experimental data published in ChEMBL document CHEMBL4321878, “Stereoselective Activity of 1-Propargyl-4-styrylpiperidine-like Analogues That Can Discriminate between Monoamine Oxidase Isoforms A and B” (J Med Chem, 2020).
Activity calls are given as the source filed them. No cut-off for these calls is given here.

What was measured:
[1] = tested on: Mus musculus; assay: Antidepressant-like activity in Swiss mouse assessed as reduction in immobility time at 3 to 10 mg/kg, ip administered as single dose for 30 mins prior to testing measured for last 4 mins of 6 mins test by tail suspension test; format: functional, organism-based
[2] = Cytotoxicity against human SH-SY5Y cells assessed as cell viability at 50 uM measured after 24 hrs by MTS assay relative to control; format: cell-based; conditions: read-out: Activity
Method in brief: (§1)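 SH-SY5Y human neuroblastoma cells grown in Advanced DMEM with 10% FBS at 37 °C, 5% CO2, and switched to serum-depleted medium before treatment. Compounds (20 mM DMSO stocks) were applied at 5, 10 or 50 μM for 24 h. Viability read by MTS assay.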

[3] = tested on: SH-SY5Y; assay: Cytotoxicity against human SH-SY5Y cells assessed as reduction in cell viability at 5 to 10 uM measured after 24 hrs by MTS assay; format: cell-based; method in brief: as §1
[4] = tested on: Mus musculus; assay: Effect on spontaneous locomotor activity in Swiss mouse assessed as change in number of light beam crossings at 10 mg/kg, ip measured after 30 mins and monitored for 5 mins; format: ADME, organism-based; conditions: in vivo
[5] = tested on: Mus musculus; assay: Antianxiety activity in Swiss mouse assessed as number of total arm entries at 10 mg/kg, ip measured after 30 mins and monitored for 5 mins by elevated plus maze test; format: functional
Method in brief: (§2)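 Adult male Swiss mice (25–30 g), given hydrochloride salts in 0.9% saline ip 30 min before the elevated plus maze; control mice received saline, with diazepam 1 mg/kg ip as reference. Scored arm entries, open-arm parameters and time in centre. Mice were used once, randomly assigned, and scored by blinded observers between 10:00 and 14:00 h.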

[6] = tested on: Mus musculus; assay: Antianxiety activity in Swiss mouse assessed as proportion of time spent in centre at 10 mg/kg, ip measured after 30 mins and monitored for 5 mins by elevated plus maze test relative to control; format: functional; method in brief: as §2
[7] = Photoisomerization of the compound in D2O incubated for 7 days under sunlight by NMR analysis
[8] = tested on: Mus musculus; assay: Ex vivo inhibition of MAOB in ip dosed Swiss mouse brain homogenates measured after 30 mins using benzylamine as substrate by amplex red reagent-based horseradish peroxidase-coupled fluorescence assay; format: functional
[9] = tested on: Mus musculus; assay: Reversal of haloperidol-induced catalepsy in Swiss mouse at 0.3 mg/kg, ip pretreated for 15 mins followed by haloperidol challenge and measured up to 90 mins; format: functional, organism-based
[10] = biological target: T1, Amine oxidase [flavin-containing] A (Homo sapiens, UniProt P21397); assay: Irreversible inhibition of recombinant human MAOA expressed in Pichia pastoris at 100 uM measured immediately by UV-vis spectrophotometric analysis relative to control
T1 sequence (P21397 whole entry): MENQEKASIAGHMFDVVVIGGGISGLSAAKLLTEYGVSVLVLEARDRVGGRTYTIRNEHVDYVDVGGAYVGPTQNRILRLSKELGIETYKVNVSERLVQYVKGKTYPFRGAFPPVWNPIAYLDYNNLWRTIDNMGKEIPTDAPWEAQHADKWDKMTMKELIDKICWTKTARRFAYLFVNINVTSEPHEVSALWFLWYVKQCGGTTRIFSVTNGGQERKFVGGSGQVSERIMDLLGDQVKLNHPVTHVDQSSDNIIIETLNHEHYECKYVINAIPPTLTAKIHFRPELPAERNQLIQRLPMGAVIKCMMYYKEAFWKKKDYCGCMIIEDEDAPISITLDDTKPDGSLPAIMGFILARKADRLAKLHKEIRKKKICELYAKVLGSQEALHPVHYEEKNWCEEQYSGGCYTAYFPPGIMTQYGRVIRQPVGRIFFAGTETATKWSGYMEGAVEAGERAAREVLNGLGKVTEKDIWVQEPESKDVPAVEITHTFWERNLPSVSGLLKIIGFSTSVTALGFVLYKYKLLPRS

[11] = Apparent permeability across absorptive direction in Sprague-Dawley rat ileum at 50 uM measured after 20 mins LC-MS/MS analysis; format: ADME, tissue-based
[12] = tested on: Mus musculus; assay: Antianxiety activity in Swiss mouse assessed as increase in time spent in open arm entries at 3 mg/kg, ip measured after 30 mins and monitored for 5 mins by elevated plus maze test relative to control; format: functional
[13] = tested on: Mus musculus; assay: Ex vivo inhibition of MAOA in ip dosed Swiss mouse brain homogenates measured after 30 mins using 5-HT as substrate by amplex red reagent-based horseradish peroxidase-coupled fluorescence assay; format: functional
[14] = Toxicity in Swiss mouse assessed as change in body weight at 0.3 mg/kg, ip administered once daily for 10 days measured during compound dosing; format: organism-based; conditions: in vivo, 240 h
[15] = Toxicity in Swiss mouse assessed as change in behavior at 0.3 mg/kg, ip administered once daily for 10 days measured during compound dosing; format: organism-based; conditions: in vivo, 240 h
[16] = tested on: Mus musculus; assay: Ex vivo inhibition of MAOA in Swiss mouse brain homogenates assessed as residual activity at 30 mg/kg, po administered via gavage measured after 90 mins using 5-HT as substrate by amplex red reagent-based horseradish peroxidase-coupled fluorescence assay relative to control; format: functional
[17] = tested on: Mus musculus; assay: Effect on spontaneous locomotor activity in Swiss mouse assessed as change in number of light beam crossings at 0.3 mg/kg, ip administered […] and monitored for 5 mins; format: ADME, organism-based; conditions: in vivo
[18] = tested on: Mus musculus; assay: Antianxiety activity in Swiss mouse assessed as increase in open arm entries at 3 mg/kg, ip measured after 30 mins and monitored for 5 mins by elevated plus maze test relative to control; format: functional
[19] = tested on: Mus musculus; assay: Ex vivo inhibition of MAOA in Swiss mouse brain homogenates assessed as residual activity at 60 mg/kg, ip measured after 30 mins using 5-HT as substrate by amplex red reagent-based horseradish peroxidase-coupled fluorescence assay relative to control; format: functional
Method in brief: (§3)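 Male Swiss mice (n = 3 per group) received 60 mg/kg ip in 0.9% saline, or saline alone, 30 min before brain homogenate preparation. […] Residual activity reported as mean ± SD, n = 1 in triplicate.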

[20] = biological target: T2, Amine oxidase [flavin-containing] A (Mus musculus, UniProt Q64133); assay: Inhibition of MAOA in Swiss mouse brain homogenates assessed as residual activity at 50 uM using 5-HT as substrate preincubated for 10 mins followed by substrate addition by amplex red reagent-based horseradish peroxidase-coupled fluorescence assay relative to control; format: tissue-based; conditions: read-out: Activity
T2 sequence (Q64133 whole entry): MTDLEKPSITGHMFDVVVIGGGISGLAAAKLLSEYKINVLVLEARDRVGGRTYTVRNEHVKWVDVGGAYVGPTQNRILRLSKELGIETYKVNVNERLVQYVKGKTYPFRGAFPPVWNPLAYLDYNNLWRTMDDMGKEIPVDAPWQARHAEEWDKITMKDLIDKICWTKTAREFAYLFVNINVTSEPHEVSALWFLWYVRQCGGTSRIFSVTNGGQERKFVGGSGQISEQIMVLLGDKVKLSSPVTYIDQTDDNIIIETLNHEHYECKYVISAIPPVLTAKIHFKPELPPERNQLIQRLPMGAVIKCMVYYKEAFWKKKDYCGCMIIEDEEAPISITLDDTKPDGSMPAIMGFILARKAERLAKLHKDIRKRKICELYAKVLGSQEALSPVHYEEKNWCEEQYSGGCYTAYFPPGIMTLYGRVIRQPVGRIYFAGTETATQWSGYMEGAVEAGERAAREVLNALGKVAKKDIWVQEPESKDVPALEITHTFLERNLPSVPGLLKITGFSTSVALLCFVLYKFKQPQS

[21] = tested on: Mus musculus; assay: Effect on spontaneous locomotor activity in Swiss mouse assessed as change in number of light beam crossings at 3 mg/kg, ip measured after 30 mins and monitored for 5 mins; format: ADME, organism-based; conditions: in vivo
[22] = Thermodynamic solubility of the compound in pH 7.4 phosphate buffered saline assessed per […] at 7 to 9 mg incubated for 24 hrs under shaking condition by HPLC analysis; format: physicochemical; conditions: in vitro, pH 7.4, 24 h
[23] = tested on: Mus musculus; assay: Ex vivo inhibition of MAOA/MAOB in Swiss mouse brain homogenates assessed as residual activity at 60 mg/kg, ip measured after 30 mins using p-tyramine as substrate by amplex red reagent-based horseradish peroxidase-coupled fluorescence assay relative to control; format: functional; method in brief: as §3
[24] = tested on: Mus musculus; assay: Antidepressant-like activity in Swiss mouse assessed as reduction in immobility time at 0.3 mg/kg, ip administered once daily for 10 days measured for last 4 mins of 6 mins test at 30 mins post-last dose test by tail suspension test; format: functional, organism-based
Method in brief: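 Male Swiss mice injected ip daily with 0.3 mg/kg in 0.9% saline for 10 days (n = 10; saline controls n = 8). Tail suspension test on day 10, 30 min after the injection. Immobility time reported as mean ± SEM and compared by unpaired t-test.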

[25] = Apparent permeability across eliminatory direction in Sprague-Dawley rat ileum at 50 uM measured after 20 mins LC-MS/MS analysis; format: ADME, tissue-based
[26] = tested on: Mus musculus; assay: Ex vivo inhibition of MAOA in Swiss mouse brain homogenates assessed as residual activity at 0.3 mg/kg, ip measured after 30 mins using 5-HT as substrate by amplex red reagent-based horseradish peroxidase-coupled fluorescence assay relative to control; format: functional
[27] = tested on: Mus musculus; assay: Antidepressant-like activity in Swiss mouse assessed as reduction in immobility time at 1 to 30 mg/kg, ip administered as single dose for 30 mins prior to testing measured for last 4 mins of 6 mins test by tail suspension test; format: functional, organism-based
[28] = tested on: Mus musculus; assay: Ex vivo inhibition of MAOA in Swiss mouse brain homogenates assessed as residual activity at 0.3 mg/kg, ip administered once daily for 10 days measured 30 mins post-last dose using 5-HT as substrate by amplex red reagent-based horseradish peroxidase-coupled fluorescence assay relative to control; format: functional
[29] = tested on: Mus musculus; assay: Antianxiety activity in Swiss mouse at 0.3 mg/kg, ip […] and monitored for 5 mins by elevated plus maze test; format: functional, organism-based
[30] = Chemical stability of the compound in D2O measured incubated for >1 year at room temperature under dark condition by NMR analysis; format: physicochemical
[31] = tested on: SH-SY5Y; assay: Neuroprotective activity against 6-OHDA-induced toxicity in human SH-SY5Y cells assessed as LDH release at 5 uM pretreated for 30 mins followed by 6-OHDA challenge and measured after 24 hrs by cytotox-onetm homogeneous membrane integrity assay (reference value: 135%); format: functional
[32] = Apparent permeability in Sprague-Dawley rat ileum at 50 uM measured after 20 mins LC-MS/MS analysis; format: ADME, tissue-based
[33] = tested on: SH-SY5Y; assay: Neuroprotective activity against 6-OHDA-induced toxicity in human SH-SY5Y cells assessed as reduction in propidium iodide positive cells at 5 uM pretreated for 30 mins followed by 6-OHDA challenge and measured after 24 hrs by propidium iodide staining-based flow cytometric analysis relative to 6-OHDA; format: functional
Method in brief: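 SH-SY5Y cells were grown in Advanced DMEM with 10% FBS at 37 °C, 5% CO2 to 80% confluence, then switched to serum-depleted medium. Compound (5 μM, from a 20 mM DMSO stock) was added 30 min before 6-OHDA (100 μM). After 24 h, PI staining was read by flow cytometry. Runs were n ≥ 2, each in duplicate, with one-way ANOVA and Bonferroni.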

[34] = tested on: Mus musculus; assay: Antianxiety activity in Swiss mouse assessed as increase in time spent in open arm entries at 1 mg/kg, ip measured after 30 mins and monitored for 5 mins by elevated plus maze test relative to control; format: functional
[35] = tested on: Mus musculus; assay: Antianxiety activity in Swiss mouse assessed as increase in open arm entries at 1 mg/kg, ip measured after 30 mins and monitored for 5 mins by elevated plus maze test relative to control; format: functional

Compound: C#CCN1CCC(/C=C\c2ccc(F)cc2)CC1.Cl
- Activity [1]: Active
- viability at 24 h, 50 µM [2]: > 80%
- Activity [3]: Non-Toxic
- Activity [4]: Toxic
- Activity [5]: 9.7
- Activity [6]: 13.4%

Compound: C#CCN1CCC(CCc2ccc(C(F)(F)F)cc2)CC1
- Drug metabolism [7]: Metabolite not detected
- inhibition [8]: Dose-dependent effect
- Activity [9]: inactive

Compound: C#CCN(C)CCCOc1ccc(Cl)cc1Cl [CLORGILINE]
- inhibition at 100 µM [10]: 100%

Compound: C#CCN1CCC(/C=C\c2cccc(F)c2)CC1.Cl
- Papp A→B at 20 min, 50 µM [11]: 108 nm/s
- fold change (FC) [12]: 2.1
- inhibition [13]: Dose-dependent effect
- ED50 ([13]; 0.5 h): 0.43 mg/kg
- Activity [14]: Non-Toxic
- Activity [15]: Non-Toxic
- Activity [16]: 45.3%
- Drug metabolism [7]: Metabolite not detected
- Activity [17]: Non-Toxic
- viability at 24 h, 50 µM [2]: > 80%
- fold change (FC) [18]: 2
- Activity [19]: 1.6%
- activity at 50 µM [20]: -1.3%
- Activity [21]: Non-Toxic
- Therm solubility [22]: ≥ 34.4 mg/mL
- Activity [23]: 14.2%
- Activity [3]: Non-Toxic
- Activity [24]: Active
- Papp at 20 min, 50 µM [25]: 354 nm/s
- Activity [26]: 67.8%
- Activity [27]: inactive
- Activity [28]: 9.5%
- Activity [29]: inactive
- Stability [30]: Stable

Compound: C#CCN1CCC(/C=C/c2ccc(C(F)(F)F)cc2)CC1.Cl
- Activity [31]: 87%
- viability at 24 h, 50 µM [2]: > 80%
- Papp [32]: Impermeable
- Activity [3]: Non-Toxic
- fold change (FC) [33]: 0.65

Compound: CN1C(=O)CN=C(c2ccccc2)c2cc(Cl)ccc21 [DIAZEPAM]
- fold change (FC) [34]: 2.4
- fold change (FC) [35]: 2.1
